# Shown are actives, neighbours in structure and some others; about 7.1% of the full set was active somewhere.
# HUVEC inhibit – inhibitors of HUVEC proliferation, primary screen, cell-based, 384-well; viability, % at 10 µM (by protocol); CellTiter-Glo luminescence, 72 h; stronger effect = lower value; 1.1% of 86,000 active;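 active = viability at or below 30%; inactive = viability above 30%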;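 also: 100% = median luminescence of DMSO-only cell control wells on each plate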
# H69AR growth 86K – proliferation blockers of H69AR lung cancer cells, primary screen, cell-based, human, 86K library; viability, % at 10 µM; AID 598, 2007; 6% of 85,000 active; H69AR lung tumor viability, ATP luminescence, 72 h; stronger effect = lower value;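 active = viability at or below 40%; inactive = viability above 40%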;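 also: multidrug resistant small cell line overexpressing MRP-1 efflux transporter; 100% = mean luminescence of untreated control wells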
# HCT116 bCat-KO – primary screen for growth suppressors in beta-catenin knockout HCT116 cells (colon tumor, human). HCT116 beta-catenin knockout viability, CellTiter-Glo, 60 h; stronger effect = lower value. viability, % at 10 µM. 1.5% of 140,000 active;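 active = viability at or under a set limit, the compound median less 4 SD, cut at about 6% in these data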;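 also: 0% = Hyamine 1622 control at 20 µM and 100% = untreated cell control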
# Lung fibro prol – antiproliferative effect on LL 47 fibroblasts – human, LL 47 cells, CellTiter-Glo luminescence, primary screen | LL 47 human lung fibroblast viability, ATP luminescence; stronger effect = lower value | viability, % at 10 µM | 1.1% of 85,000 active | AID 719, 2007;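 active = viability at or below 50% in the single dose screen; inactive = viability above 50%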;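 also: compound exposure lasted 72 h before the ATP readout; 100% = median luminescence of untreated cell-only wells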
#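 Material: human lung fibroblast line LL 47, low passage; Evaluation: viability percentage against median untreated-cell control; Buffer or medium: 15% FBS in IMEM; Incubation: 72 h compound exposure at 37 °C after overnight plating; Dosing: 0.1% DMSO in all compound wells; Measured by: CellTiter-Glo luminescence.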
# PTEN del growth – growth suppression of PTEN-null HCT116, primary screen, cell-based, CellTiter-Glo. HCT116 PTEN-null viability, 60 h; stronger effect = lower value. viability, % at 10 µM. 1.2% of 140,000 active;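 active = viability at or below a set limit, 4 SD under the median of all tested compounds, cut at about 3.7% in these data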;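 also: PTEN knockout HCT116 line with beta catenin targeted HCT116 as companion control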
# Cav3 T inh – Cav3.2 calcium influx blockers – cell-based, Fluo-4 calcium fluorescence, FDSS, MLSMR library, primary screen; Voltage-dependent T-type calcium channel subunit alpha-1H (Homo sapiens), O95180; Cav3.2-expressing cells; stronger effect = lower value; 4% of 100,000 active; B-score at 10 µM;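 active = single-dose well whose peak fluorescence ratio is a statistical outlier from its plate by either plate-standardised score or position-corrected B-score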
# Active calls of the source: *; · = no result given.
SMILES,HUVEC inhibit,H69AR growth 86K,HCT116 bCat-KO,Lung fibro prol,PTEN del growth,Cav3 T inh
COc1ccc(Nc2oc(-c3ccc(Cl)cc3)nc2C#N)cc1,43.0,24.6*,9.9,39.4*,16.5,-0.224
COc1cc(/C=C2\S/C(=N/S(=O)(=O)c3ccc(C)cc3)NC2=O)c([N+](=O)[O-])cc1OC,83.4,91.8,94.5,93.0,95.1,-5.27*
Cc1sc2nc(CN(C(=O)c3cccs3)C3CCCC3)[nH]c(=O)c2c1C,92.2,89.3,78.8,103.8,66.6,-4.8*
CCOC(=O)/C=C/C(=O)OCC(=O)Nc1ccc(Cl)cn1,82.7,81.3,82.5,70.1,82.7,3.37*
O=c1ccc2cc3c([nH]c4ccc(Br)cc43)oc-2c1O,101.3,22.6*,97.6,86.8,99.8,-0.863
COc1ccc(OC)c(Nc2nc(-c3sc(C)nc3C)cs2)c1,58.3,25.6*,94.3,94.5,76.3,-0.675
CCC(C)(C)C(=O)Nc1ncc(S(=O)(=O)c2ccc([N+](=O)[O-])cc2)s1,75.4,52.7,65.1,83.2,56.7,-5.17*
CN1CCN(C2=C(Cl)C(=O)N(C3CCCCC3)C2=O)CC1,59.6,45.2,79.9,92.2,84.8,-0.21
Cc1cccc(OCCC(=O)Nc2ccc(F)c(Cl)c2)c1,·,·,92.3,·,82.6,·
O=C(CCC(=O)OCc1ccc(Br)cc1)Nc1ccccc1,·,·,92.1,·,94.8,·
O=C(NCc1cccnc1)c1ccc(COc2ccccc2Br)o1,63.4,72.2,78.2,92.0,63.2,0.918
CC(=O)Nc1c(O)nc(SCC(=O)Nc2ccc(C(C)=O)cc2)[nH]c1=O,107.8,93.6,84.4,92.0,95.5,0.538
CCCCSc1nnc(CNC(=O)C23CC4CC(CC(C4)C2)C3)n1Cc1ccccc1,·,·,93.7,·,95.8,·
Cn1c(C(=O)N2CCCC(C(=O)NCCCc3ccccc3)C2)cc2sccc21 (stereo not drawn),86.9,42.9,85.5,91.2,82.2,-4.2*
CC1CCCC(n2c(=S)[nH]c3ccccc3c2=O)C1C (stereo not drawn),71.7,21.9*,83.9,90.0,77.8,1.21
Cc1sc(NC(=O)c2cc(-c3ccc(Cl)cc3)nc3ccccc23)c(C(N)=O)c1C,·,·,3.9*,·,1.0*,-0.0607
CC1CCC(n2c(=S)[nH]c3ccccc3c2=O)CC1 (stereo not drawn),74.8,73.3,93.2,84.2,98.9,-0.264
O=C(CSc1nc(-c2cccs2)cc(C(F)(F)F)n1)Nc1cc(OCC(F)(F)C(F)F)cc([N+](=O)[O-])c1,·,·,51.0,·,42.6,·
CCNC(=S)N(CCc1ccccc1C)Cc1cc2cc(OC)c(OC)cc2[nH]c1=O,·,·,77.5,·,86.6,·
Cc1ccc2cc(CCNC(=O)c3cccc([N+](=O)[O-])c3)c(=O)[nH]c2c1C,·,·,98.8,·,91.1,·
COC(=O)C1=C(C)N=C2SC(C)C(=O)N2C1/C=C/c1ccccc1OC (stereo not drawn),·,·,90.5,·,86.0,-7.38*
CCCCCOc1ccc(C(=O)NCC(=O)NCC(=O)OCC)cc1,56.5,24.6*,35.9,83.2,36.1,0.000573
Cc1nnc(C)n1/N=C/c1cc(Br)cc(Br)c1O,48.2,107.3,104.6,96.2,104.0,-9.55*
O=C(Nc1cccc(-c2cn3ccccc3n2)c1)c1cc2ccccc2oc1=O,·,·,2.8*,·,1.8*,0.67
CCn1c(=NC(=O)CSC(C)=O)sc2cc(F)ccc21,52.6,27.6*,95.7,97.4,94.8,-10.6*
COC(=O)c1ccc(CSc2nc3ccccc3c(=O)n2Cc2ccco2)o1,87.6,90.8,73.7,101.8,74.9,-2.49
O=C(CN1C(=O)c2ccccc2C1=O)Nc1cccc2cccnc12,97.8,88.8,95.2,95.4,89.8,-10.8*
O=C1Nc2ccc([N+](=O)[O-])cc2C1(O)N1CCCCCC1 (stereo not drawn),·,·,96.8,·,86.1,1.75
Cc1cc(N2CCOCC2)n2ncc(-c3ccccc3)c2n1,77.0,27.5*,92.2,81.0,90.5,-1.74
Cn1c(C(=O)N2CCCC(C(=O)NCCc3ccccc3)C2)cc2sccc21 (stereo not drawn),84.8,46.1,17.1,101.3,19.1,0.141

# Bioassay records (PubChem BioAssay)
